Data set [1] is described as follows: Potentiation of paclitaxel-induced antitumor activity against human KBV cells xenografted in nude mouse assessed as tumor weight at […] cotreated with 30 mg/kg paclitaxel relative to control. The class given is functional.
Data set [2] can be described thus: n-octanol/aqueous buffer solution partition coefficient, log P of the compound at pH 6.8 after 4 hrs by HPLC method. The class given is physicochemical. Summed up:
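Shake-flask partition between n-octanol and pH 6.8 buffer at a 1:1 ratio, room temperature, shaken 4 h. Compound concentration in each phase measured by HPLC.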

The target in data set [3] is T1, ATP-dependent translocase ABCB1 (Homo sapiens, UniProt P08183). As to the kind of experiment: Reversal of P-gp-mediated drug resistance in human KBV cells assessed as potentiation of paclitaxel-induced cytotoxicity by measuring cell survival at 5 uM after 72 hrs by MTT assay (reference value: 98 +/- 19%). The class given is cell-based. (Tetrazolium dyes change colour on reduction, which living cells bring about.)

Data set [4] addresses T1, ATP-dependent translocase ABCB1. As to the kind of experiment: Reversal of P-gp-mediated drug resistance in human KBV cells assessed as potentiation of paclitaxel-induced cytotoxicity by measuring fold reduction in paclitaxel IC50 at 10 uM after 72 hrs by MTT assay relative to paclitaxel alone. In kind it is cell-based. Summed up: (§1)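 KBV cells cultured in RPMI-1640 with 10% heat-inactivated fetal calf serum at 37°C, 5% CO2, and used in log phase. Seeded in 96-well plates. Exposed to paclitaxel with or without modulator (5 or 10 µM) for 24, 48 or 72 h. MTT added, formazan dissolved in DMSO, OD read at 570 nm. Survival rate used to derive paclitaxel IC50. RF taken as the fold reduction of IC50 relative to paclitaxel alone.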

Data set [5] has the same target. As to the kind of experiment: Reversal of P-gp-mediated drug resistance in human KBV cells assessed as potentiation of paclitaxel-induced cytotoxicity by measuring fold reduction in paclitaxel IC50 at 5 uM after 72 hrs by MTT assay relative to paclitaxel alone. The class given is cell-based. Summed up: as §1
Data set [6] shares this target. As to the kind of experiment: Reversal of P-gp-mediated drug resistance in human KBV cells assessed as potentiation of paclitaxel-induced cell cycle arrest by measuring accumulation at sub-G1 phase at 10 uM after 24 hrs by propidium iodide staining based flow cytometry. The procedure, abridged: (§2)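 KBV cells plated in 6-well plates overnight, then treated for 24 h at 10 µM alongside paclitaxel. Cells fixed in 70% ethanol overnight at -20 °C, washed in PBS, and stained 30 min with PI/RNase A. Flow cytometry gave the cell-cycle distribution, with sub-G1 taken as apoptotic cells. Mean ± SD, n = 3.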

Data set [7] has the same target. As to the kind of experiment: Reversal of P-gp-mediated drug resistance in human KBV cells assessed as potentiation of paclitaxel-induced cytotoxicity by measuring reduction in paclitaxel IC50 by MTT assay. In kind it is cell-based.
Data set [8] shares this target. Kind of data set: Reversal of P-gp-mediated drug resistance in human KBV cells assessed as potentiation of paclitaxel-induced cytotoxicity by measuring fold reduction in paclitaxel IC50 at 10 uM after 48 hrs by MTT assay. In kind it is cell-based. Summed up: as §1
Data set [9] in a line: Solubility of the compound in water. To be noted: buffer. In kind it is physicochemical.
For data set [10], the target named is T1, ATP-dependent translocase ABCB1. Kind of data set: Inhibition of P-gp-mediated Rhodamine-123 efflux in human KBV cells assessed as Rhodamine-123 accumulation preincubated for 2 hrs followed by Rhodamine-123 addition measured after 30 mins by flow cytometry. The class given is cell-based. The note with it: 0.5 h. (In general: Flow cytometry measures light scatter and fluorescence of single cells or particles in a stream.)

For data set [11], the system named is Homo sapiens. Kind of data set: Potentiation of paclitaxel-induced antitumor activity against human KBV cells xenografted in Balb/c nude mouse assessed as tumor growth inhibition at 50 mg/kg, po via gavage cotreated with 30 mg/kg, ip paclitaxel. The class given is functional, organism-based. The procedure, abridged: (§3)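 Male BALB/c nude mice, 6−8 weeks old, given 5 × 10^6 KBV cells subcutaneously in the dorsal region. Randomized once tumors reached about 100-200 mm3, five per group: control, paclitaxel 30 mg/kg, test agent 50 mg/kg, or the combination. Paclitaxel given i.p. twice a week; test agent by gavage. Tumor growth measured every three days; tumors excised and weighed at the end.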
On the technique in general: A xenograft is tissue or cells of one species grown in another, often human tumour cells in immunodeficient mice.

The target in data set [12] is T1, ATP-dependent translocase ABCB1. Kind of data set: Reversal of P-gp-mediated drug resistance in human KBV cells assessed as potentiation of paclitaxel-induced cytotoxicity by measuring fold reduction in paclitaxel IC50 at 5 uM after 24 hrs by MTT assay. In kind it is cell-based. The procedure, abridged:
as §1

A short description of data set [13]: Toxicity in Balb/c nude mouse xenografted with human KBV cells at 50 mg/kg, po via gavage cotreated with 30 mg/kg, ip paclitaxel. The class given is organism-based. The note with it: in vivo.
Data set [14] deals with T1, ATP-dependent translocase ABCB1. As to the kind of experiment: Reversal of P-gp-mediated drug resistance in human KBV cells assessed as potentiation of paclitaxel-induced cytotoxicity by measuring fold reduction in paclitaxel IC50 at 10 uM after 24 hrs by MTT assay. The class given is cell-based. Summed up: as §1
For data set [15] the target is unchanged. As to the kind of experiment: Reversal of P-gp-mediated drug resistance in human KBV cells assessed as potentiation of paclitaxel-induced cytotoxicity by measuring fold reduction in paclitaxel IC50 at 5 uM after 48 hrs by MTT assay. The class given is cell-based. The procedure, abridged: as §1
Data set [16] has the same target. As to the kind of experiment: Reversal of P-gp-mediated drug resistance in human KBV cells assessed as potentiation of paclitaxel-induced cell cycle arrest by measuring accumulation at G2/M phase at 10 uM after 24 hrs by propidium iodide staining based flow cytometry. The procedure, abridged: as §2
A short description of data set [17]: Cytotoxicity against human KBV cells assessed as cell survival at 5 uM after 72 hrs by MTT assay relative to control. The class given is cell-based. To be noted: read-out: Survival. Summed up: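 KBV cells (RPMI-1640 with 10% heat-inactivated FCS, 37 °C, 5% CO2, log-phase) were seeded in 96-well plates and exposed to compound alone at 5 µM for 72 h. MTT was added and incubated, then DMSO was added. OD was read at 570 nm and survival rate was calculated.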

Data set [18] can be described thus: Cytotoxicity against human KBV cells xenografted in Balb/c nude mouse assessed as tumor growth inhibition at 50 mg/kg, po via gavage. The class given is organism-based. The note with it: in vivo. The procedure, abridged:
as §3

Calls of active or inactive are those of the source. The rule behind the calls is not given here.

T1 sequence (P08183 whole entry): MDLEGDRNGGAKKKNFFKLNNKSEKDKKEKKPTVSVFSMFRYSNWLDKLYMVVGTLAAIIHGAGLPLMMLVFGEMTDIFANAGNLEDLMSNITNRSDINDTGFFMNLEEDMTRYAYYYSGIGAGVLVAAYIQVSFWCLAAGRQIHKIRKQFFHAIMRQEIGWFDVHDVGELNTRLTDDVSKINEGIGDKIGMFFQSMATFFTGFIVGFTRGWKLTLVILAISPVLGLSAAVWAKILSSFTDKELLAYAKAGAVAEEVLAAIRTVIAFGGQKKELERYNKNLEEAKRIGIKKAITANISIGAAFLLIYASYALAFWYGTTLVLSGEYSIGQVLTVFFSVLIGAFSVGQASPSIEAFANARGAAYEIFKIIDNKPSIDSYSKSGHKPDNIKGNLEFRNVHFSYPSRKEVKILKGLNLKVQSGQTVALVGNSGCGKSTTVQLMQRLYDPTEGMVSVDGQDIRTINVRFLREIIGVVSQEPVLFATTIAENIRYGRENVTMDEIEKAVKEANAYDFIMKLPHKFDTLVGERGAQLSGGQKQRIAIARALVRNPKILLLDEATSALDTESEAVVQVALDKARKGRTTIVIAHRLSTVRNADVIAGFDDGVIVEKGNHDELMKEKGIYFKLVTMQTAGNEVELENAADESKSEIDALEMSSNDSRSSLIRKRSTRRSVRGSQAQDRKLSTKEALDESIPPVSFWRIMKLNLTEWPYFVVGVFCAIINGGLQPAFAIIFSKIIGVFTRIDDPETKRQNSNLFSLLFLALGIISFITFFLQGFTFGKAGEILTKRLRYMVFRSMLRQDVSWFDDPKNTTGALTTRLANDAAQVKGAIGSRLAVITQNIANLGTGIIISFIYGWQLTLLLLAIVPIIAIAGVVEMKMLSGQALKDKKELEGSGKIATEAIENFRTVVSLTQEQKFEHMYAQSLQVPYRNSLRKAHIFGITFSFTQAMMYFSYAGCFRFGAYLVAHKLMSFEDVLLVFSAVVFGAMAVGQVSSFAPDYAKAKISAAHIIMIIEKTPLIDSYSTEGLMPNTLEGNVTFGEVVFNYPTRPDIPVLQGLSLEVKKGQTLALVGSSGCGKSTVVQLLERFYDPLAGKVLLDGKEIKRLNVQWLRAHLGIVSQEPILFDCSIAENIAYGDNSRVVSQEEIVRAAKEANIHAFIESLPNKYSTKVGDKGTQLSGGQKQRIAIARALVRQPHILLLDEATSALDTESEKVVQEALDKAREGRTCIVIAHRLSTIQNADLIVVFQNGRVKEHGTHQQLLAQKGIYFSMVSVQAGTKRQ

For orientation: logD means the decadic logarithm of the distribution of all forms, ionised or not, between an organic phase and buffer at a given pH. Lower therefore signals lower lipophilicity. For the compound `CC1(C)CC[C@]2(C(=O)OCc3ccccc3)CC[C@]3(C)C(=CC[C@@H]4[C@@]5(C)Cc6nccnc6[C@@](C)(CO)[C@@H]5CC[C@]43C)[C@@H]2C1`, in data set [1], the Activity amounted to 42%. In addition, in [2], the logD at 4 h was -0.54. For the same compound, the Survival in data set [3] is given as 18%.

`COc1cc2c(cc1OC)CN(CCc1ccc(NC(=O)c3cc(OC)c(OC)cc3NC(=O)c3cnc4ccccc4c3)cc1)CC2`: the “fold change (FC)” value in data set [4] worked out at 89.41; in data set [5], 75.95.

For the compound `CN(C)CCCOC(=O)[C@]12CCC(C)(C)C[C@H]1C1=CC[C@@H]3[C@@]4(C)Cc5nccnc5[C@@](C)(CO)[C@@H]4CC[C@@]3(C)[C@]1(C)CC2`, the Activity entry in data set [6] was “Active”; in [7], “Dose-dependent effect and Tde”; in data set [13], “Non-Toxic”; in [16], “Active”. Further, the “fold change (FC)” value in data set [8] worked out at 81.11; in data set [12], 77.1; in [14], 109.79; in data set [15], 65.92; in data set [4] it was 250.77; in data set [5], 32.5. The solubility result in data set [9] is “Soluble”. For the same compound, the “inhibition (INH)” value in data set [10] is reported as “Dose-dependent effect”. In addition, in data set [11], the TGI result was “Active”. Further, the logD at 4 h in [2] is -1.25. Besides, the viability at 72 h, 5 µM in data set [17] was determined as 97%. The TGI result in data set [18] is reported as “Non-Toxic”. Moreover, the Survival in data set [3] turned out to be 10%.

As to `CC1(C)CC[C@]2(C(=O)N3CCC[C@H]3C(=O)O)CC[C@]3(C)C(=CC[C@@H]4[C@@]5(C)Cc6nccnc6[C@@](C)(CO)[C@@H]5CC[C@]43C)[C@@H]2C1`, in [2], the logD at 4 h is 0.38. The viability at 72 h, 5 µM in [17] turned out to be 121%. Further, in data set [3], the Survival was 91%.

In [2], `CC1(C)CC[C@]2(C(=O)N[C@@H](Cc3ccccc3)C(=O)O)CC[C@]3(C)C(=CC[C@@H]4[C@@]5(C)Cc6nccnc6[C@@](C)(CO)[C@@H]5CC[C@]43C)[C@@H]2C1` returned a log distribution coefficient (logD) at 4 h of -0.32. For the same compound, in data set [17], the viability at 72 h, 5 µM is 94%. The Survival in data set [3] was 129%.

Regarding `CC1(C)CC[C@]2(C(=O)NCC(=O)O)CC[C@]3(C)C(=CC[C@@H]4[C@@]5(C)Cc6nccnc6[C@@](C)(CO)[C@@H]5CC[C@]43C)[C@@H]2C1`, the logD at 4 h in data set [2] was -0.43. In addition, the viability at 72 h, 5 µM in data set [17] amounted to 96%. The Survival in data set [3] is given as 101%.

In [2], `CC1(C)CC[C@]2(C(=O)O)CC[C@]3(C)C(=CC[C@@H]4[C@@]5(C)Cc6nccnc6[C@@](C)(COC(=O)CCC(=O)O)[C@@H]5CC[C@]43C)[C@@H]2C1` came in with a log distribution coefficient (logD) at 4 h of -0.28. The viability at 72 h, 5 µM in data set [17] amounted to 96%. In addition, the Survival in data set [3] is given as 102%.

Consider `Cl.Cl.Cl.O[C@@H](COc1cccc2ncccc12)CN1CCN([C@@H]2c3ccccc3[C@@H]3[C@H](c4ccccc42)C3(F)F)CC1` [ZOSUQUIDAR TRIHYDROCHLORIDE], for which the results for the “fold change (FC)” value in data set [4] and in [5] were 114.11 and 32.5, respectively.

`CC1(C)CC[C@]2(C(=O)O)CC[C@]3(C)C(=CC[C@@H]4[C@@]5(C)Cc6nccnc6[C@@](C)(COC(=O)c6ccccc6C(=O)O)[C@@H]5CC[C@]43C)[C@@H]2C1` displayed a log distribution coefficient (logD) at 4 h in data set [2] of -0.66. The viability at 72 h, 5 µM in data set [17] was found to be 116%. Further, the Survival in [3] was 85%.

In the case of `CC1(C)CC[C@]2(C(=O)ONC(=O)CCC(=O)O)CC[C@]3(C)C(=CC[C@@H]4[C@@]5(C)Cc6nccnc6[C@@](C)(CO)[C@@H]5CC[C@]43C)[C@@H]2C1`, the logD at 4 h in [2] is -0.78. The viability at 72 h, 5 µM in data set [17] was determined as 89%. Moreover, the Survival in [3] amounted to 112%.

For the compound `CC1(C)CC[C@]2(C(=O)On3nnc4ccccc43)CC[C@]3(C)C(C(=O)C[C@@H]4[C@@]5(C)CCC(=O)[C@@](C)(CO)[C@@H]5CC[C@]43C)[C@@H]2C1` (stereo not given in full), in data set [2], the logD at 4 h stood at 0.14. The viability at 72 h, 5 µM in data set [17] is 110%. In addition, the Survival in data set [3] is on record as 127%.

These data come from ChEMBL document CHEMBL4325867, “Synthesis and biological evaluation of novel H6 analogues as drug resistance reversal agents” (Eur J Med Chem, 2019).
